Measured values as given in ChEMBL document CHEMBL1949601, “γ-Carbolines: a novel class of cannabinoid agonists with high aqueous solubility and restricted CNS penetration” (Bioorg Med Chem Lett, 2012).

Legend:
[1] = target: Adenosine receptor A3 (Rattus norvegicus) (UniProt P28647); test: Activity at rat A3 receptor at 10 uM
[2] = Clearance in iv dosed Sprague-Dawley rat; assay type: ADME, organism-based; details: in vivo
[3] = target: C-X-C chemokine receptor type 2 (Homo sapiens) (UniProt P25025); test: Activity at human CXCR2 receptor at 10 uM
[4] = target: C-C chemokine receptor type 1 (Homo sapiens) (UniProt P32246); test: Activity at human CCR1 at 10 uM
Rattus norvegicus [5] = species: Rattus norvegicus; test: Activity at rat GABAa receptor at 10 uM
[6] = target: Calcitonin gene-related peptide type 1 receptor (Homo sapiens) (UniProt Q16602); test: Activity at human CGRP receptor at 10 uM
[7] = target: Neuromedin-K receptor (Homo sapiens) (UniProt P29371); test: Activity at human NK3 receptor at 10 uM
Rattus norvegicus [8] = test: Toxicity in Sprague-Dawley rat carrageenan pain model assessed as hypoactivity at 0.35 to 1.4 mg/kg, sc; assay type: organism-based; design: dose 0.35-1.4 mg/kg, route subcutaneous; details: in vivo
Summary of the method: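 Carrageenan-model rats given 0.35–1.4 mg/kg sc; hypoactivity scored 0 absent, 1 mild, 2 moderate, 3 severe; ptosis and exophthalmos also checked. n = 7; mean ± SEM; one-way ANOVA, Holm-Sidak versus vehicle.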

Brain = test: Drug uptake in brain of Sprague-Dawley rat at 0.35 to 1.4 mg/kg, sc; assay type: ADME, organism-based; design: dose 0.35-1.4 mg/kg, route subcutaneous; details: in vivo, read-out: Drug uptake
Summary of the method: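 Rats dosed sc at 0.35, 0.70 and 1.4 mg/kg in carrageenan model; brain homogenised, protein precipitated with ACN, centrifuged 9000g 30 min at 4 °C, measured by reversed-phase LC–MS/MS against serial-dilution calibration curve; brain corrected for 2% blood contamination.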

Cannabinoid receptor 1 = Cannabinoid receptor 1 (Rattus norvegicus, UniProt P20272); test: Agonist activity at CB1 receptor in rat brain tissue; assay type: functional, tissue-based
Cannabinoid receptor 2 = Cannabinoid receptor 2 (Homo sapiens, UniProt P34972); test: Binding affinity to human CB2 receptor
[9] = target: fMet-Leu-Phe receptor (Homo sapiens) (UniProt P21462); test: Activity at human FPR1 receptor at 10 uM
[10] = Activity at L-Type Calcium channel at 10 uM
[11] = target: C-X-C chemokine receptor type 6 (Homo sapiens) (UniProt O00574); test: Activity at human CXCR6 receptor at 10 uM
[12] = Activity at nAChR receptor at 10 uM
Mu-type opioid receptor = Mu-type opioid receptor (Homo sapiens, UniProt P35372); test: Inhibition of human MOR
[13] = target: Prokineticin receptor 1 (Mus musculus) (UniProt Q9JKL1); test: Activity at mouse GPR73 receptor at 10 uM
MAO-A = MAO-A (Homo sapiens, UniProt P21397); test: Activity at human MAO-A receptor at 10 uM; details: read-out: Activity
Cytochrome P450 3A4 = Cytochrome P450 3A4 (Homo sapiens, UniProt P08684); test: Inhibition of CYP3A4; assay type: ADME
[14] = Ratio of drug uptake in brain to plasma of mouse; assay type: ADME, cell-free; details: read-out: BPR
Summary of the method: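 Compound given sc or po; blood and brain sampled 30 or 60 min post-dose; total plasma and brain concentrations by protein precipitation (brain homogenised) and LC–MS/MS; brain values corrected for 2% blood contamination; brain/plasma ratio calculated.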

[15] = target: Motilin receptor (Homo sapiens) (UniProt O43193); test: Activity at human Mtl receptor at 10 uM
[16] = target: D(2) dopamine receptor (Homo sapiens) (UniProt P14416); test: Activity at human dopamine2L receptor at 10 uM
[17] = target: Protein kinase C alpha type (Homo sapiens) (UniProt P17252); test: Activity at human PKCalpha at 10 uM
[18] = target: Cannabinoid receptor 1 (Rattus norvegicus) (UniProt P20272); test: Agonist activity at CB1 receptor in rat brain tissue relative to control; assay type: functional, tissue-based
[19] = Activity at Nav site2 receptor at 10 uM
[20] = Dissociation constant, pKa of the compound; assay type: physicochemical
Rattus norvegicus [21] = test: Volume of distribution at steady state in po dosed Sprague-Dawley rat; assay type: ADME, organism-based; details: in vivo
[22] = target: Pyroglutamylated RF-amide peptide receptor (Rattus norvegicus) (UniProt P83858); test: Activity at rat GPR103 receptor at 10 uM
[23] = Metabolic stability in rat liver microsomes; assay type: ADME, Microsome; details: read-out: Stability

Chain of Neuromedin-K receptor (Homo sapiens) (P29371 whole entry): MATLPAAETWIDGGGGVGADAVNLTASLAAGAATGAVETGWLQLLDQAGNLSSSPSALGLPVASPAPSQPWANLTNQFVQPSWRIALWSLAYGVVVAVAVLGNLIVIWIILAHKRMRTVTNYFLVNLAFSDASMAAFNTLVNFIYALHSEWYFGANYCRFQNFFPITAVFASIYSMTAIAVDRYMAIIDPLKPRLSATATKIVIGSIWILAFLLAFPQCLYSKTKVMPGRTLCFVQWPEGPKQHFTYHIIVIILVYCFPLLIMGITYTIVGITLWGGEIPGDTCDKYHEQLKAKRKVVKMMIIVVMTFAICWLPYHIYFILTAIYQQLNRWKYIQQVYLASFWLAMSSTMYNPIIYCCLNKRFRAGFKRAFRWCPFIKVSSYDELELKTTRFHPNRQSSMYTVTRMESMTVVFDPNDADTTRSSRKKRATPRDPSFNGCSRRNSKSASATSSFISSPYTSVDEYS
Chain of Cannabinoid receptor 1 (P20272 whole entry): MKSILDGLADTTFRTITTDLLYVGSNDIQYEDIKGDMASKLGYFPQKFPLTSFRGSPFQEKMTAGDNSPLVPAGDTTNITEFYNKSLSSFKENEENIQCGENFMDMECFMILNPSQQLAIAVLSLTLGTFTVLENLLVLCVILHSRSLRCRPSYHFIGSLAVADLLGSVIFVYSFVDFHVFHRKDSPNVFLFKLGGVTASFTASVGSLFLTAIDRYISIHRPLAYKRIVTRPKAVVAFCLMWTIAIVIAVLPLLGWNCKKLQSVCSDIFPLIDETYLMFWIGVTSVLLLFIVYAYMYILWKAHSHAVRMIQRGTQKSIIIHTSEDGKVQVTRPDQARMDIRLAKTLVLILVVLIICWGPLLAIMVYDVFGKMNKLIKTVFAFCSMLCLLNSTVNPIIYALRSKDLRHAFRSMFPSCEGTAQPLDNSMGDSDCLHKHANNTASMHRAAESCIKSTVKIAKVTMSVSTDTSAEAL
Chain of Cannabinoid receptor 1 (Rattus norvegicus) (P20272 whole entry): as above
Chain of fMet-Leu-Phe receptor (Homo sapiens) (P21462 whole entry): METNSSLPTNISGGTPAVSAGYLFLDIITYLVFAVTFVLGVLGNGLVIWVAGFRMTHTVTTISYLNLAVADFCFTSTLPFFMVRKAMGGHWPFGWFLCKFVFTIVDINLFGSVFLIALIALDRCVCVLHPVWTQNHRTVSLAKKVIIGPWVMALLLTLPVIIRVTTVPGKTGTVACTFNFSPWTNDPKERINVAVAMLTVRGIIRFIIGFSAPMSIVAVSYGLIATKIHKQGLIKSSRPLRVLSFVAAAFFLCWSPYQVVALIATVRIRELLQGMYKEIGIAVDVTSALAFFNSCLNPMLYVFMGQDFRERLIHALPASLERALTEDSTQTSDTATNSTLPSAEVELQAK
Chain of C-X-C chemokine receptor type 6 (Homo sapiens) (O00574 whole entry, looked up): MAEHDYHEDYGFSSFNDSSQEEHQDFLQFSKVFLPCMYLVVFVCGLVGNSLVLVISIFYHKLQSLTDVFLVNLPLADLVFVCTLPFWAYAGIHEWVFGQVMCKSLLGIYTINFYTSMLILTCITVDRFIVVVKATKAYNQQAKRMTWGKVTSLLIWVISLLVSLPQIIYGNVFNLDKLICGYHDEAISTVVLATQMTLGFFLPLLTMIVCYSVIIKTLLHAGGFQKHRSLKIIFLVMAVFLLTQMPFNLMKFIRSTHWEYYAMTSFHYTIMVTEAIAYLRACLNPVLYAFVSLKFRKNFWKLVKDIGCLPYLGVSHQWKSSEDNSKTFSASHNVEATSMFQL
Chain of Calcitonin gene-related peptide type 1 receptor (Homo sapiens) (Q16602 whole entry): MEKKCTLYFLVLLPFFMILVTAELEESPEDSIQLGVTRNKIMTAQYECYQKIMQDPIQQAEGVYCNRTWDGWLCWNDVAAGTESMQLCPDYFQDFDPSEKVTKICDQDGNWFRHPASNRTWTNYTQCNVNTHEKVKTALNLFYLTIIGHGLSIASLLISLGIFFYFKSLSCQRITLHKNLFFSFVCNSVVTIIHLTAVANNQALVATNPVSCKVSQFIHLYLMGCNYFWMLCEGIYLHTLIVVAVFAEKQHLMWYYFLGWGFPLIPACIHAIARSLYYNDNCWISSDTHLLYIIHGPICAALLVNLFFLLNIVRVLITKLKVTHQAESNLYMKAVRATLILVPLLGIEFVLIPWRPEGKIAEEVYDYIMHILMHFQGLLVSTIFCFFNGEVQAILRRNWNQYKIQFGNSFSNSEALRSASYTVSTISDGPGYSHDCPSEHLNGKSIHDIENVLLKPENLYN
Chain of C-X-C chemokine receptor type 2 (Homo sapiens) (P25025 whole entry): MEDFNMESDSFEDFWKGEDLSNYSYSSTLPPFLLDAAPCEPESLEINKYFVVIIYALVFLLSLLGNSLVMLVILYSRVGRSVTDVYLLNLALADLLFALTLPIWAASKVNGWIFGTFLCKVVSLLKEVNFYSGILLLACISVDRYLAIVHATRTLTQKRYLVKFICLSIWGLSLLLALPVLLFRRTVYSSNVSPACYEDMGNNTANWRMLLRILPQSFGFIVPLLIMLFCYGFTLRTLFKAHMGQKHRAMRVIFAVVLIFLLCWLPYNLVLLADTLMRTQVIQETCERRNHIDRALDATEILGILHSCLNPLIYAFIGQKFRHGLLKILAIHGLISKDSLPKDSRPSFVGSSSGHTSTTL
Chain of MAO-A (P21397 whole entry): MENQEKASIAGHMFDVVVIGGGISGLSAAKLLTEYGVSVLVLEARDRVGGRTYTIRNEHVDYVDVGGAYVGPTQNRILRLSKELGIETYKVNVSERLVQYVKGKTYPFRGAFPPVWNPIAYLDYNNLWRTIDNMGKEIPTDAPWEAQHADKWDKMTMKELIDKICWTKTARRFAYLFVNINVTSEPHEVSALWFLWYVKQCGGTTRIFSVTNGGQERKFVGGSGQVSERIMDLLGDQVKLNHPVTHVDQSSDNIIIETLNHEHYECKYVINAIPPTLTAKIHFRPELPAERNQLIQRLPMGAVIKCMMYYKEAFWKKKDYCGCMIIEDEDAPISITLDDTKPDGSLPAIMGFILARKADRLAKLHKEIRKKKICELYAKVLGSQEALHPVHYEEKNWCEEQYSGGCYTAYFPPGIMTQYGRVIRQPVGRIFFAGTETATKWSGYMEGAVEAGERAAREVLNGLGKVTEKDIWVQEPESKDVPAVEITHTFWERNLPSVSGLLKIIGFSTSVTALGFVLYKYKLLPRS
Chain of Mu-type opioid receptor (P35372 whole entry): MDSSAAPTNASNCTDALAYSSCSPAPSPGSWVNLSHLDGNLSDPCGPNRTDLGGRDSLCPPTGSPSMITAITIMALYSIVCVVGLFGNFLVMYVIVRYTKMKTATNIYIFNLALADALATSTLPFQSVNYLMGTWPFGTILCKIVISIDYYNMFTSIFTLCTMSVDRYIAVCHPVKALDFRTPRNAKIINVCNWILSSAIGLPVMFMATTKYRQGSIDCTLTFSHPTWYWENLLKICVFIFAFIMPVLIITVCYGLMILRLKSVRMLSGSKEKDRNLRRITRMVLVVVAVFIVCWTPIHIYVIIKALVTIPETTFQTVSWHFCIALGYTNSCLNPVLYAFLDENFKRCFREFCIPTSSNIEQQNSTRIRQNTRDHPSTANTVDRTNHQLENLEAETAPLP
Chain of Pyroglutamylated RF-amide peptide receptor (Rattus norvegicus) (P83858 whole entry): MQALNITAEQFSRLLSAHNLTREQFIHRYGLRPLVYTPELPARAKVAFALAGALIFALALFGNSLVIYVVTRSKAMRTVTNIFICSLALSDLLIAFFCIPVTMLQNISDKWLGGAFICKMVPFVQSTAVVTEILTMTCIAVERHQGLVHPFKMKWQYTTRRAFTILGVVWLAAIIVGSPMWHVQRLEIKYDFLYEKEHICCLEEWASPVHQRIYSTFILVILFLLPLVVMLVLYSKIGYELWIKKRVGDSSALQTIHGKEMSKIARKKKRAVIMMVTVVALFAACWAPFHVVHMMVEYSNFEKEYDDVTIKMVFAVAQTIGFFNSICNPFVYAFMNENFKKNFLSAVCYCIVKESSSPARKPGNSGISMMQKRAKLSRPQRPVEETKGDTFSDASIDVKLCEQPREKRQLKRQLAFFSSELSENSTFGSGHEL
Chain of C-C chemokine receptor type 1 (Homo sapiens) (P32246 whole entry): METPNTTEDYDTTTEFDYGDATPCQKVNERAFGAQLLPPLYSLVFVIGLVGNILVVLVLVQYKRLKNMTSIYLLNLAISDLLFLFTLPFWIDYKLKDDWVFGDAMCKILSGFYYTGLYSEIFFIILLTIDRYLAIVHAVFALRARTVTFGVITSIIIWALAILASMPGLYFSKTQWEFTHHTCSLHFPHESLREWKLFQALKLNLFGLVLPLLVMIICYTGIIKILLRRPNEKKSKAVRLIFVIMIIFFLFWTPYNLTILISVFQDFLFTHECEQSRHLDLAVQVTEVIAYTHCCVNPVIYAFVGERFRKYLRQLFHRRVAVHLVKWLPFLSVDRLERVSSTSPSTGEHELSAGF

CCS(=O)(=O)n1c2c(c3cc(C(=O)N4CCC(C)CC4)ccc31)CN(C1CCOCC1)CC2
Activity [1]: < 50%
clearance [2]: 28 mL/min/kg
Activity [3]: < 50%
Activity [4]: < 50%
Activity (Rattus norvegicus [5]): < 50%
Activity [6]: < 50%
Activity [7]: < 50%
Activity (Rattus norvegicus [8]): Non-toxic
concentration (Brain): 10 nM
EC50 (Cannabinoid receptor 1): 85 nM
Ki (Cannabinoid receptor 2): 9 nM
Activity [9]: < 50%
Activity [10]: < 50%
Activity [11]: < 50%
Activity [12]: < 50%
IC50 (Mu-type opioid receptor): > 10000 nM
Activity [13]: < 50%
activity at 10 µM (MAO-A): < 50%
IC50 (Cytochrome P450 3A4): > 20000 nM
Kp [14]: 0.05
Activity [15]: < 50%
Activity [16]: < 50%
Activity [17]: < 50%
Emax [18]: 156%
Activity [19]: < 50%
pKa [20]: 6.9
Vdss (Rattus norvegicus [21]): 1.2 L/kg
Activity [22]: < 50%
microsomal CLint [23]: 202 µL/min/mg
